Results of several laboratories.
Lines come from different studies, so protocols differ.
Target: Cytoplasmic tyrosine-protein kinase BMX (BMX, Homo sapiens, UniProt P51813)
Sequence (P51813 1-675, as in one of the studies): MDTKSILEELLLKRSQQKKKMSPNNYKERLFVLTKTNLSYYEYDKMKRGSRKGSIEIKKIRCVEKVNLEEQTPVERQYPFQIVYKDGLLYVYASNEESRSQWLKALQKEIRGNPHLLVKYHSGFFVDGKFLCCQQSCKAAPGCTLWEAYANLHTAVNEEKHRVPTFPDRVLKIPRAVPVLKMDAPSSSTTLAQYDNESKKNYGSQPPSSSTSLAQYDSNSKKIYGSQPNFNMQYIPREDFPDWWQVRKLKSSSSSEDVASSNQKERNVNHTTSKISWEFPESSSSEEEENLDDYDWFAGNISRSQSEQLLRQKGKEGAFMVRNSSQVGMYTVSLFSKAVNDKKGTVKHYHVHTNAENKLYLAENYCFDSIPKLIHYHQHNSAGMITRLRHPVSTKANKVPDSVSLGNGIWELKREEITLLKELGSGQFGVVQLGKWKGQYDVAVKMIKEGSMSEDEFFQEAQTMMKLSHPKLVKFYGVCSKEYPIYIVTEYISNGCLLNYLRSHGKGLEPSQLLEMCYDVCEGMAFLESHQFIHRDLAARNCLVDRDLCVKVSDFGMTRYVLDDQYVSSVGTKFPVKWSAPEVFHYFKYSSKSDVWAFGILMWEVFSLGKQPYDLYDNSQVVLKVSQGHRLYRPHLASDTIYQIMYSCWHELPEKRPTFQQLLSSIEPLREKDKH

`Cn1cc(-c2cccc(N3CCc4c(sc5c4CC(C)(C)C5)C3=O)c2CO)cc(Nc2ccncn2)c1=O` has an inhibition of 49% (enzyme activity, inhibitor; 1 µM).
For `Cn1cncc1[C@@](O)(COc1ccc(C#N)cc1-c1ccc(OC(F)(F)F)cc1)c1ccc(C#N)cc1`, the remaining binding was 64% (cell-free assay, competition with immobilised ligand; 1 µM).
`CCn1cnc2c(Nc3cccc(Cl)c3)nc(N[C@H]3CCCC[C@H]3N)nc21` gave a remaining activity of 90.7% (enzyme activity, inhibitor; 0.5 µM).
For `Cn1cc(-c2cc(F)cc(N3CCn4c(cc5c4CCCC5)C3=O)c2CO)cc(Nc2ccc(N3CCN(C4COC4)CC3)cn2)c1=O`, the inhibition was 37% (enzyme activity, inhibitor; 0.1 µM).
`C#Cc1n[nH]c2c(-c3cn([C@@H](C)c4ccccc4)c(=O)[nH]c3=O)cc(F)cc12` gave an inhibition of -7.4% (enzyme activity, inhibitor; 0.1 µM).
With `Cc1nn(C)cc1-c1nc2c(N3CCN(Cc4ccc(Cl)cc4)CC3)c(Cl)cnc2[nH]1` the remaining binding was 100% (binding, competition with immobilised ligand; 1 µM).
For `C#Cc1n[nH]c2c(-c3cn([C@@H](C)c4ccccn4)c(=O)[nH]c3=O)cc(F)cc12`, the inhibition was -1.6% (enzyme activity, inhibitor; 0.1 µM).
For `COc1ncccc1-c1cnn2ccc(N3CCN(C(=O)OC(C)C)CC3)nc12`, the remaining binding was 91% (binding, competition with immobilised ligand; 1 µM).
`Nc1ncc(-c2nc(N3CCOCC3)nc(N3CCOCC3)n2)c(C(F)F)n1` has a remaining binding of 86% (binding, competition with immobilised ligand; 10 µM).
`N#CC1(c2ccccn2)CCN(Cc2cc(C(=O)O)c(=O)n3ccccc23)CC1` gave a remaining binding of 88% (cell-free assay, competition with immobilised ligand; 1 µM).
For `O=c1[nH]c2ccccc2n1C1CCN(Cc2ccc(-c3[nH]c4cc5ncnc5cc4nc3-c3ccccc3)cc2)CC1`, the remaining signal was 108% (cell-free assay; 0.5 µM).
